Compound activity as filed in PubChem.
Hits are enriched below; roughly 4.6% of the tested compounds scored in any of these assays.
TAAR1 agonist: human TAAR1 agonism; actives 0.99% (n = 360,000); Q96RJ0; activation, % at 3 µM; CHO RD-HGA16 TAAR1, Fluo-8 calcium fluorescence; vehicle wells 0%, saturating PEA agonist 100%;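 active = activation above the mean activation of all test compounds in the run plus 3 SD, cut at about 38% in these data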
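System: CHO RD-HGA16 cells carrying human TAAR1 plus Gα16; Incubation: 17-24 h seeding, 75 min 37 °C dye, 30 min RT; Measured by: Fluo-8 fluorescence, 5 s baseline then 140 s kinetic read; Control set: DMSO and PEA EC100; Replication: single well for each compound.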
GPR7 antagonist: human neuropeptides B/W receptor 1 antagonism. P48145. GPR7-expressing cells, fluorescence antagonist assay. inhibition, % at 4.4 µM. actives 1.1% (n = 290,000). AID 1861; in the data active = inhibition above about 16%, passing the limit was not always enough;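 also: cells stimulated with the agonist NPW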
CHO parental Ca: counter-screen for OX1R antagonists: effect in parental CHO cells; actives 0.63% (n = 330,000); AID 463079; parental CHO-K1, ATP-induced calcium, Fluo-8 fluorescence; inhibition, % at 5.6 µM;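 active = inhibition above that plate's mean sample inhibition plus 3 SD, cut at about 26% in these data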
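Assay system – parental CHO cells · Reagent – ATP stimulus · Detection – intracellular calcium via Fluo-8 no-wash fluorescent dye · Evaluation – percent inhibition of ATP-evoked calcium rise, normalized to controls · Controls – ATP wells versus no-ATP DMSO wells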
TAAR1 antag: antagonists of human TAAR1; CHO RD-HGA16 TAAR1, Fluo-8 calcium fluorescence, antagonist; Q96RJ0; actives 1.5% (n = 360,000); inhibition, % at 3 µM;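 active = inhibition above a per-plate cutoff, the mean inhibition of test compounds on that plate plus 3 SD, cut at about 49% in these data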
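Test system – hTAAR1-expressing CHO RD-HGA16 cells, Gα16-coupled · Reagent – β-PEA at EC80 concentration, post-compound challenge · Compound dosing – 3 µM, single point · Timing – 140 s kinetic read after compound, 140 s after agonist · Detection – Fluo-8 intracellular calcium dye fluorescence, real-time kinetic reads · Control set – DMSO and EC80 PEA controls · Repeats – n of 1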
OX1R antag-1: blocks the human orexin 1 receptor; O43613; CHO/OX1R cells, Fluo-8 calcium fluorescence, orexin A; actives 0.43% (n = 330,000); inhibition, % at 5 µM;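 active = inhibition above its plate's threshold, mean inhibition of all tested compounds on the plate plus 3 SD, cut at about 37% in these data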
Target sequence (O43613 whole entry, looked up): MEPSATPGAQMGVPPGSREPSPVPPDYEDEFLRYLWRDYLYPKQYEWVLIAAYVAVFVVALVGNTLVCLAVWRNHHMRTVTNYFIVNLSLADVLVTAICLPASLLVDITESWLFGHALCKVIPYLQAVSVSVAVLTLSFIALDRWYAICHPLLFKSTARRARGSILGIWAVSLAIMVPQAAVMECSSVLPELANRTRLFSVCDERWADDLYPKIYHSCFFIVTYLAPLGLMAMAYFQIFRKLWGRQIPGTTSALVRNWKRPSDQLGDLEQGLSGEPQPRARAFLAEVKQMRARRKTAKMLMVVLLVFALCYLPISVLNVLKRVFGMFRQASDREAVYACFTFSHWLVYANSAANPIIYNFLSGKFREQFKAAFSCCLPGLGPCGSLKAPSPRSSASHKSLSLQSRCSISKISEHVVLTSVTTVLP
OX1R antag-2: antagonists of human orexin 1 receptor (OX1R); OX1R-expressing cells, FRET antagonist read-out; O43613; actives 1.8% (n = 330,000); inhibition, % at 6.6 µM; AID 485270; in the data active = inhibition mostly above about 38%, no sharp cut-off; inactive = mostly below about 40%
TAAR1 ag confirm: confirmation of human TAAR1 agonists; CHO RD-HGA16 TAAR1, Fluo-8 calcium fluorescence; scaled: DMSO 0%, maximal phenethylamine 100%; actives 82% (n = 2,400); activation, % at 3 µM; AID 651783; shares compounds with TAAR1 agonist;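 active = activation above a cutoff set at the run's mean compound activation plus 3 SD, cut at about 39% in these data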
Ga16 nonsel ag: nonselective agonist in parental cells, TAAR1 agonist counter-screen. AID 651787. activation, % at 3 µM. shares compounds with TAAR1 agonist. CHO-Ga16 parental, Fluo-8 calcium fluorescence; normalized to maximal ATP response, DMSO zero. actives 50% (n = 2,400);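 active = activation above the run cutoff, the mean activation over all tested wells plus 3 SD, cut at about 12% in these data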
TAAR1 desens: TAAR1 response desensitization, agonist counter-screen; inhibition, % at 3 µM; CHO RD-HGA16 hTAAR1, Fluo-8 calcium, beta-PEA response inhibition; shares compounds with TAAR1 agonist; actives 46% (n = 2,400);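 active = inhibition above the run cutoff, the mean inhibition of all test compounds plus 3 SD, cut at about 49% in these data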;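 also: beta-PEA stimulus applied at its EC80; loss of beta-PEA calcium signal after compound pretreatment read as receptor desensitization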
Ga16 nonsel ant: nonselective Ga16 antagonist in TAAR1 agonist counter-screen. shares compounds with TAAR1 agonist. CHO-Ga16 ATP-induced calcium, Fluo-8 fluorescence. inhibition, % at 3 µM. actives 39% (n = 2,400). AID 651952;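 active = inhibition above the plate's mean compound inhibition plus 3 SD, computed per plate, cut at about 22% in these data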
Numbers stand for hits; i = inactive; nt = no result given.

SMILES	TAAR1 agonist	GPR7 antagonist	CHO parental Ca	TAAR1 antag	OX1R antag-1	OX1R antag-2	TAAR1 ag confirm	Ga16 nonsel ag	TAAR1 desens	Ga16 nonsel ant
CCOc1ccc(/C=N/NC(=O)c2nnn(-c3nonc3N)c2-c2ccc(OCC)cc2)cc1	66.3	i	i	i	i	i	57.4	26.0	i	i
c1ccc(SCCOCCN2CCc3ccccc3C2)cc1	50	i	i	i	i	i	62	i	i	i
CCOC(=O)[C@]12Cc3c(cc(OC)c(OC)c3OC)[C@H]1N(C1CCCCC1)C(=O)c1cc(OC)ccc12	i	nt	nt	i	nt	nt	nt	nt	nt	nt
CC(C)[C@@H](C)/C=C/[C@@H](C)[C@H]1CC[C@@H]2[C@]1(C)CCC1[C@]23C=C[C@]2(C[C@@H](O)CC[C@]12C)N(c1ccc(Br)cn1)O3 (stereo partly drawn)	i	nt	nt	i	nt	nt	nt	nt	nt	nt
O=C(O)C1CCCCC1C(=O)NCCCc1ccccc1 (stereo not drawn)	67.9	i	i	i	i	i	50.0	i	i	i
COc1ccc(NC(=O)C2c3ccccc3OCC(=O)N2CC(F)(F)F)cc1 (stereo not drawn)	i	nt	nt	i	nt	nt	nt	nt	nt	nt
NNc1nc(Nc2ccccc2)nc(N2CCCCC2)n1	45	i	i	i	i	i	66	i	i	i
NC(=O)c1ccccc1NC(=O)c1cc(S(=O)(=O)N2CCCCC2)ccc1N1CCOCC1	i	nt	i	i	i	i	nt	nt	nt	nt
O=C(Oc1ccc(Br)cc1C(=S)N1CCCC1)c1ccccc1F	94	i	i	57	i	i	i	i	i	i
CN1/C(=C\C=C2/SC(=S)N(CC(=O)O)C2=O)C(C)(C)c2ccccc21	235	i	69	84	77	i	114	121	66	61
COc1cc(C(=O)NNC(=S)NC(=O)c2ccccc2C)cc(OC)c1OC	63	i	i	i	i	i	i	44	i	i
OC[C@@H]1CN(CCc2ccccc2)C[C@H](n2cnc3c(N4CCOCC4)ncnc32)O1	61	nt	nt	i	nt	nt	74	i	i	i
CCCOc1ccc(C(=O)Nc2ccc(S(=O)(=O)N3C[C@@H]4C[C@@H](C3)c3cccc(=O)n3C4)cc2)cc1	i	nt	i	i	i	i	nt	nt	nt	nt
CCOc1ccc2nc(SCC(=O)c3ccccc3)sc2c1	i	i	i	i	i	i	nt	nt	nt	nt
CCOc1ccccc1N1CCN(Cc2cccc(OC)c2OC)CC1	i	i	i	i	i	i	nt	nt	nt	nt
O=C(O)C1C2C=CC(C2)C1C(=O)NCCc1ccccc1 (stereo not drawn)	84.5	i	i	91.8	i	i	96.2	i	94.3	i
c1ccc([C@H]2CNCCN2CCc2cccc3ccccc23)cc1	54	nt	i	i	i	i	76	20	53	24
CN(CCc1ccccc1)C(=O)c1ccc(NC(=O)Cc2cccc(NC(=O)C3CCN(S(=O)(=O)c4cccc([N+](=O)[O-])c4)CC3)c2)cc1	43	nt	nt	i	nt	nt	66	i	i	i
CC1(C)CCC[C@]2(C)[C@H]3Cc4cc(O)ccc4O[C@]3(C)CC[C@@H]12	i	nt	i	i	i	i	nt	nt	nt	nt
O=C(CCC1CCN(Cc2nccs2)CC1)Nc1ccccc1	i	nt	nt	i	nt	nt	nt	nt	nt	nt
O=C(NCc1cccc(C(F)(F)F)c1)c1cc(-c2ccccc2)nn1CC1CC(c2cccnc2)=NO1 (stereo not drawn)	i	nt	i	i	i	i	nt	nt	nt	nt
CC(C)(C)OC(=O)NCCc1onc(-c2ccccc2F)c1C(=O)O	i	nt	nt	i	nt	nt	nt	nt	nt	nt
O=C(CN1CCN(Cc2ccccc2)CC1)Nc1cccc(Cl)c1Cl	i	nt	nt	i	nt	nt	nt	nt	nt	nt
O=C(NCCc1ccccc1)c1ccc(-c2ccccc2Cl)o1	51	i	i	i	i	i	i	19	81	i
CC(=O)Nc1ccc(NC(=O)c2ccc(-c3ccccc3Cl)o2)cc1	58	nt	nt	54	nt	nt	40	43	57	38
COc1ccc(-n2nc(C(=O)NCC(=O)NCCCN3CC(C)CC(C)C3)c3ccccc3c2=O)cc1OC (stereo not drawn)	i	i	i	i	i	i	nt	nt	nt	nt
